Rin1-Abl PPI inh: blocks binding of human Rin1 to Abl. inhibition, % at 7.35 µM. 360,000 tested, 0.4% active. TR-FRET Rin1/Abl binding, biochemical. P00519+Q13671; in the data active = inhibition above about 5%, passing the limit was not always enough
Target sequence (P00519 whole entry, looked up): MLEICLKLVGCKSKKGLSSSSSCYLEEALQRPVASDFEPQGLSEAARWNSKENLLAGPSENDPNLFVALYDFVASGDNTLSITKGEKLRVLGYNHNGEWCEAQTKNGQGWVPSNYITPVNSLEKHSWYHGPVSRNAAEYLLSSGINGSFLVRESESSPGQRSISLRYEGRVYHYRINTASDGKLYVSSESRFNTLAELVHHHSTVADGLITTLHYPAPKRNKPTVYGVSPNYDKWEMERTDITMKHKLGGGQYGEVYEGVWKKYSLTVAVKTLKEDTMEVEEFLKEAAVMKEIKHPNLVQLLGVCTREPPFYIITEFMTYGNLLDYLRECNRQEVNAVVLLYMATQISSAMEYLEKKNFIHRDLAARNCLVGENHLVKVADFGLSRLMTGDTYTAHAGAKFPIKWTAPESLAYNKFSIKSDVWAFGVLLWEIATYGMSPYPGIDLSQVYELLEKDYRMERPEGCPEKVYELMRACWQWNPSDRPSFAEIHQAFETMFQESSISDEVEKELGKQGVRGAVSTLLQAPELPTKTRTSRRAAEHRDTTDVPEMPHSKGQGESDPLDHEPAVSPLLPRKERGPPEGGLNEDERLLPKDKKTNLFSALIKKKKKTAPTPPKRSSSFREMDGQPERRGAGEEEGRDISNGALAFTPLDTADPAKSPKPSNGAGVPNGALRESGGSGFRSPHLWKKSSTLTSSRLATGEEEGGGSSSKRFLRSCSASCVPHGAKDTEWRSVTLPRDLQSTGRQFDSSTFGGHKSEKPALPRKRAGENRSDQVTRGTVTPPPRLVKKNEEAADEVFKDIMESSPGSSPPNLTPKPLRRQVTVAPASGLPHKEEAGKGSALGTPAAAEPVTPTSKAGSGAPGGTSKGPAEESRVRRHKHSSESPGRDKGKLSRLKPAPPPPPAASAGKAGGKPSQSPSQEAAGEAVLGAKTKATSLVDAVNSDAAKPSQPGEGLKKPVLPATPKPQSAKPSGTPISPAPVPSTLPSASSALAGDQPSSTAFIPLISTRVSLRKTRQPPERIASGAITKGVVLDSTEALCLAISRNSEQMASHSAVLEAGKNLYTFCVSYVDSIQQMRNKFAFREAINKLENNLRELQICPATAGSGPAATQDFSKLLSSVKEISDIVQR
Target sequence (Q13671 whole entry, looked up): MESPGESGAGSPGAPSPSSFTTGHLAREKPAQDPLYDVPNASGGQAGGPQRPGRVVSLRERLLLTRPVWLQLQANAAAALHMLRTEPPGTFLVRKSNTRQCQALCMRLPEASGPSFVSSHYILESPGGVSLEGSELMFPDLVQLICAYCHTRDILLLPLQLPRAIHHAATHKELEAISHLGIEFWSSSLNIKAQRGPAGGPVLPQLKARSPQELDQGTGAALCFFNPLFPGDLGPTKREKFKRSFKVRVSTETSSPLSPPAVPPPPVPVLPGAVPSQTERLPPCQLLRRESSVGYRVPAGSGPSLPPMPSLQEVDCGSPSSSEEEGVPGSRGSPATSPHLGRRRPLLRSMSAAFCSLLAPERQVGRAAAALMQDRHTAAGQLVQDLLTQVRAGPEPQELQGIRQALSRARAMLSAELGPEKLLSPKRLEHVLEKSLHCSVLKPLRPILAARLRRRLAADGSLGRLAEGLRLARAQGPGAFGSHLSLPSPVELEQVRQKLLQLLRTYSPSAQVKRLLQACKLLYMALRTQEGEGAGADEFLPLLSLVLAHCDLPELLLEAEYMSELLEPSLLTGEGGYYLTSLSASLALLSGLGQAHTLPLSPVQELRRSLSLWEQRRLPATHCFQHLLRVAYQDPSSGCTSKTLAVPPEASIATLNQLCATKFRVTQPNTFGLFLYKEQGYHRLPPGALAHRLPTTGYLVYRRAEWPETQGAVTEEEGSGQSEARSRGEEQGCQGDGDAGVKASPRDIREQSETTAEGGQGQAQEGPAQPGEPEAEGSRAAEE
SKN-1 inh: blocks SKN-1 activity in C. elegans; C. elegans VP596 Pgst-4::GFP/RFP ratio, acrylamide-induced, 24 h; AID 624304; inhibition, % at 21.8 µM; 360,000 tested, 0.49% active;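 active = interference check ratio from 0.5 to 1.5 plus GFP to RFP signal ratio inhibition reaching or exceeding a fixed threshold, cut at about 30% in these data, passing the limit was not always enough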
MT1-MMP act inh: inhibitors of human MT1-MMP activation; P50281; HT1080 RFP-PRO-GFP cells, GFP/RFP ratio fluorescence, overnight; percent of plate control window, DMSO zero; GFP/RFP ratio change, % at 20 µM; 360,000 tested, 0.061% active; AID 651647;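 active = GFP/RFP ratio change of at least 30% with cell ATP level not reduced by more than half and red fluorescence within 50% of control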
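Assay system: HT1080 RFP-PRO-GFP cells | Dosing: 20 µM single dose, 1% DMSO | Incubation: Cells overnight before dosing, compound overnight, 37 °C, 5% CO2 | Evaluation: GFP/RFP fluorescence ratio | Control set: DMSO-only wells and HT1080 RFP-L50D-GFP cell wells as references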
Arrestin-AP2 inh: inhibitors of human beta-arrestin and AP2 interaction; 340,000 tested, 0.31% active; FITC-arrestin peptide / GST-AP2 beads, flow cytometry; AP2 beta2 appendage carries R879A mutation; inhibition, % at 10 µM;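 active = inhibition above a set limit, near 3 SD of compounds lacking own fluorescence, cut at about 54% in these data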;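 also: plate controls were DMSO wells for no effect and 5 µM unlabelled arrestin peptide for full effect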
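System: GST-tagged AP2 beta2-adaptin appendage (R879A) on 4 µm glutathione beads / Reagent: FITC-arrestin peptide, 50 nM / Detection: HyperCyt-sampled flow cytometry, FL1 channel, ex 488/em 535 nm / Timing: 12 min plus 1 h, RT / Buffer or medium: PBS plus Tween 20 (0.05%) and BSA (0.1%)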
Tb MetRS inh: Trypanosoma brucei MetRS inhibition | inhibition, % at 11.9 µM | 360,000 tested, 0.4% active | purified T. brucei MetRS, ATP depletion, Kinase-Glo luminescence;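 active = inhibition above a per-plate cutoff of the control wells' mean inhibition plus 3 SD, cut at about 5.5% in these data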;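 also: 0% = DMSO wells median and 100% = median of wells with control inhibitor compound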
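Dosing: 11.9 µM single point; system: parasite MetRS enzyme; technique: luminescence of leftover ATP; times: 15 min enzyme-compound preincubation, 2 h reaction, 10 min detection, 25 °C; replicates: each compound tested once; read-out basis: percent inhibition relative to median high and low control wells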
Arr AP2 CP1: blocks beta-arrestin peptide binding to human AP2. shares compounds with Arrestin-AP2 inh. GST-AP2 beads, FITC arrestin peptide binding, flow cytometry; GST-fused beta2-adaptin appendage, R879A mutant. inhibition, % at 10 µM. 1,300 tested, 2% active. AID 504908;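 active = inhibition above a set limit, roughly 3 SD of non-fluorescent compound noise, cut at about 38% in these data; inactive = inhibition at or below that limit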;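 also: loss of bead fluorescence from 50 nM FITC arrestin peptide bound to appendage; 0% = negative control wells and 100% = excess unlabelled arrestin peptide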
GST GSH counter: disrupts GST binding to glutathione beads, arrestin-AP2 artifact; shares compounds with Arrestin-AP2 inh; GST-fluorescein binding to GSH beads, fluorescence, counter-screen; inhibition, % at 10 µM; 1,300 tested, 2% active;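 active = inhibition above 50%, about 3 SD of the inhibition seen with non-fluorescent compounds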;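 also: fluorescein maleimide labelled GST captured on 4 micron glutathione beads; higher means more loss of bead fluorescence from quenching or blocked binding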
Rin1 Abl conf: Rin1-Abl interaction inhibition confirmation | shares compounds with Rin1-Abl PPI inh | TR-FRET Rin1-Abl binding, purified proteins | inhibition, % at 7.35 µM | 1,300 tested, 49% active | AID 602124
GFP quencher: counter-screen for Rin1-Abl inhibitors: GFP fluorescence quenchers. shares compounds with Rin1-Abl PPI inh. 1,300 tested, 8.5% active. inhibitors/quenchers counterscreen. AID 602125. inhibition, % at 6.75 µM;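 also: ABL1-eGFP fusion protein alone without its partner RIN1-SBP; 0% = protein with vehicle and 100% = wells lacking protein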
GFP quench DR: counter-screen for Rin1-Abl inhibitors: GFP quenchers, dose response; IC50, µM; 230 tested, under 10 active; GFP fluorescence interference/quenching counterscreen; shares compounds with Rin1-Abl PPI inh; AID 602182; call rule not given here;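 also: ABL1-eGFP fusion protein alone without its RIN1 binding partner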
* marks the source's active call; other numbers are inactive results; . = no result given. Shown are actives, neighbours in structure and some others; about 1.6% of the full set was active somewhere. Rule as the data show it, unless noted: active = inhibition above about 6.5%; inactive = the rest.

SMILES	Rin1-Abl PPI inh	SKN-1 inh	MT1-MMP act inh	Arrestin-AP2 inh	Tb MetRS inh	Rin1 Abl conf	GFP quencher	others
CN(C)c1ccc(C=C2C(=O)NC(=O)NC2=O)cc1[N+](=O)[O-]	-10.2	14.2	1.9	5.3	0.6	.	.
COc1ccc(-n2nnnc2C(c2ccccc2)N2CCC(n3c(=O)[nH]c4ccccc43)CC2)cc1 (centres undefined)	6.9	9.3	-11.4	.	-0.8	.	.
O=c1[nH]c2ccccc2n1C1CCN(C(c2nnnn2-c2ccc3c(c2)OCCO3)C2CC2)CC1 (centres undefined)	17.2*	13.7	-14.2	.	0.0	19.9*	0.8	GFP quench DR=>67.6
O=C1NCN(c2ccccc2)C12CCN(C(c1nnnn1-c1ccc3c(c1)OCCO3)C1CC1)CC2 (centres undefined)	3.5	3.4	1.4	.	0.2	.	.
CC[C@H](OC(C)=O)C(C[C@H](C)N(C)C)(c1ccccc1)c1ccccc1	6.8*	0.3	-3.2	9.5	-0.8	8.4*	2.0
COP(=O)(OC)C(Nc1ccccn1)c1ccccc1 (centres undefined)	-3.9	-17.1	1.0	10.1	-0.9	.	.
COC(=O)C(O)(c1ccc(NC(=O)c2ccccc2)cc1)C(F)(F)F (centres undefined)	1.0	9.4	-0.9	-6.5	-1.0	.	.
O=c1[nH]c(=S)n(C2CC2)c(O)c1/C=N/Nc1cccc2ccccc12	0.2	9.9	2.4	-7.5	1.0	.	.
CCOC(=O)C1(CCOc2ccccc2)CCN(Cc2ccc(C)s2)CC1	0.2	1.6	-1.8	57.0*	-0.8	.	.	Arr AP2 CP1=10.1;GST GSH counter=-4.5
O=c1c2ccccc2nc(CSc2ncnc3nc[nH]c23)n1-c1ccccc1	7.6*	-38.0	-0.3	6.8	-2.3	-0.6	-0.8
Cc1ccc(N2C(=O)NC(=O)/C(=C/C=C/c3ccco3)C2=O)cc1	6.2*	-0.3	-28.9	1.9	-1.2	2.7	0.4
c1ccc2c(c1)cc1ccc3cccc4ccc2c1c34	2.3	12.1	-23.6	57.2*	-0.2	.	.	Arr AP2 CP1=11.3;GST GSH counter=-0.7
CCCN1CCc2cc(O)cc3c2[C@H]1Cc1ccc(O)c(O)c1-3	11.3*	2.8	6.9	37.4	0.1	11.7*	8.6*
CCC(C)NC(=O)c1c(N)n(CC2CCCO2)c2nc3ccccc3nc12 (centres undefined)	5.7*	20.9	-2.3	-1.0	0.3	3.1	-0.8
CCN(CC)C(=O)c1ccc2c(c1)C1C(Cl)C(Sc3ccccc3[N+](=O)[O-])CC1C(C(=O)O)N2 (centres undefined)	6.8*	-6.1	69.0	42.6	-0.8	-0.8	16.7*
CN(C)C1C(=O)C(C(N)=O)=C(O)C2(O)C(=O)C3=C(O)c4c(O)cccc4C(C)(O)C3CC12 (centres undefined)	1.9	3.5	1.0	4.6	-0.2	.	.
CCC(=O)OC(Cc1ccccc1)(c1ccccc1)[C@H](C)CN(C)C (some centres undefined)	1.3	-2.3	-2.1	10.5	0.9	.	.
COc1ccccc1-n1c(CNCC2CCCO2)nc2ccccc2c1=O (centres undefined)	-1.5	0.6	-6.5	59.8*	-0.2	.	.	Arr AP2 CP1=-1.2;GST GSH counter=-7.2
COc1ccc(-n2nnnc2C(C2CC2)N2CCC(n3c(=O)[nH]c4ccccc43)CC2)cc1 (centres undefined)	20.1*	-0.9	0.4	.	0.1	23.6*	0.1	GFP quench DR=>67.5
CNCC(O)c1ccc(O)cc1 (centres undefined)	-0.1	5.2	4.7	.	-0.2	.	.
NC(Cc1ccccc1)c1nn[nH]n1 (centres undefined)	1.7	2.8	1.8	3.5	0.3	.	.
COc1cccc(C(c2nnnn2-c2ccc3c(c2)OCCO3)N2CCC(n3c(=O)[nH]c4ccccc43)CC2)c1OC (centres undefined)	19.9*	12.7	-10.7	.	-0.6	18.9*	-1.1	GFP quench DR=>67.5
COC(=O)CCCCC1SCC(NC(=O)c2ccccc2)C1Cl (centres undefined)	9.2*	2.0	3.0	37.6	-0.7	13.5*	-1.9
CC(C)CCNC(=O)c1c(N)n(CC2CCCO2)c2nc3ccccc3nc12 (centres undefined)	7.7	3.1	-0.4	1.8	1.1	.	.
COc1ccc(-n2nnnc2C(c2cccs2)N2CCC(n3c(=O)[nH]c4ccccc43)CC2)cc1 (centres undefined)	7.0	-3.1	-10.9	.	-0.3	.	.
SMILES	Rin1-Abl PPI inh	SKN-1 inh	MT1-MMP act inh	Arrestin-AP2 inh	Tb MetRS inh	Rin1 Abl conf	GFP quencher	others
[N-]=[N+]=NC1C[C@H](n2ccc(=O)[nH]c2=O)O[C@@H]1CO (some centres undefined)	-1.8	7.9	3.7	-5.3	-0.6	.	.
CN(C)c1ccc(C=C2C(=O)NC(=S)NC2=O)cc1[N+](=O)[O-]	-4.2	6.0	5.2	63.7*	0.0	.	.	Arr AP2 CP1=16.9;GST GSH counter=6.5
COP(=O)(OC)C(NS(=O)(=O)c1ccccc1)C(Cl)(Cl)Cl (centres undefined)	8.0*	13.0	2.5	39.8	-0.7	-0.5	-0.8
CN(C)[C@@H]1C(=O)C(C(N)=O)=C(O)[C@@]2(O)C(=O)C3=C(O)c4c(O)cccc4[C@@](C)(O)C3[C@H](O)C12 (some centres undefined)	18.8*	20.1	-4.6	4.9	-0.1	1.9	0.2
CCCCn1c(NC(=O)c2ccc(Br)o2)c(C(=O)OCC)c2nc3ccccc3nc21	7.3*	11.9	-85.3	7.5	3.5	4.9	1.2
CC(Cc1ccc(O)cc1)NCC(O)c1ccc(O)c(O)c1 (centres undefined)	14.3*	4.4	0.6	.	0.2	9.3*	4.2
CNC(=O)C[C@H]1CC[C@@H]2NC[C@H](O)COC[C@H]2O1	.	6.7	2.4	.	0.6	.	.
CC(C)CN1Cc2ccccc2-n2nncc2C1	0.3	2.2	1.1	.	-0.6	.	.
O=C1NC(=O)C(C2CCCCCC2)C(=O)N1	2.3	-5.0	-3.7	-2.3	-0.3	.	.
COc1ccc(-n2nnnc2C(c2cccc(OC)c2OC)N2CCC(n3c(=O)[nH]c4ccccc43)CC2)cc1 (centres undefined)	18.6*	-3.2	-4.3	.	-0.6	15.9*	1.9
